MsrA inhibitor = bovine MsrA inhibition | 360,000 compounds, 0.75% hits | AID 651718 | purified bovine MsrA, absorbance read-out | inhibition, % at 15.5 µM;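 also: 0% = vehicle wells with enzyme and 100% = reference inhibitor wells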
bovine MsrA act = bovine methionine sulfoxide reductase A activation; 360,000 compounds, 0.3% hits; purified bovine MsrA, absorbance read-out; activation, % at 10.6 µM; in the data active = activation above about 7.5%;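 also: 0% = vehicle and 100% = reference activator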
ARFGAP1 inh = inhibits rat ARF GTPase activating protein 1. Q62848. Arfgap1-stimulated ARF1 GTP hydrolysis, GDP FP detection. inhibition, % at 16.5 µM. 360,000 compounds, 0.26% hits. AID 651572;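 active = inhibition above a per-plate limit, mean inhibition of low control wells plus 3 SD, cut at about 25% in these data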;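 also: 0% = DMSO wells with enzyme and 100% = wells lacking Arfgap1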
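Assay system: purified rat His6-Arfgap1 residues 1-136 (GAP domain); Reagent: human Δ17 ARF1 bound to GTP; Dosing: 16.5 µM single point, 1.26% DMSO; Times: GTP hydrolysis reaction 2 h at 25 °C; Signal: FP, GDP Alexa 633 tracer displaced from anti-GDP antibody, 620/688 nm; Measure: % inhibition from polarization.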
ASAP1 GAP inh = ASAP1 ArfGAP inhibition; ASAP1-stimulated ARF1 GTP hydrolysis, GDP FP detection; inhibition, % at 16.5 µM; AID 624377; Q9ULH1; 360,000 compounds, 0.19% hits; in the data active = inhibition above about 25%;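 also: 0% = vehicle with enzyme and substrate and 100% = no enzyme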
Target sequence (Q9ULH1 325-724 limits assumed): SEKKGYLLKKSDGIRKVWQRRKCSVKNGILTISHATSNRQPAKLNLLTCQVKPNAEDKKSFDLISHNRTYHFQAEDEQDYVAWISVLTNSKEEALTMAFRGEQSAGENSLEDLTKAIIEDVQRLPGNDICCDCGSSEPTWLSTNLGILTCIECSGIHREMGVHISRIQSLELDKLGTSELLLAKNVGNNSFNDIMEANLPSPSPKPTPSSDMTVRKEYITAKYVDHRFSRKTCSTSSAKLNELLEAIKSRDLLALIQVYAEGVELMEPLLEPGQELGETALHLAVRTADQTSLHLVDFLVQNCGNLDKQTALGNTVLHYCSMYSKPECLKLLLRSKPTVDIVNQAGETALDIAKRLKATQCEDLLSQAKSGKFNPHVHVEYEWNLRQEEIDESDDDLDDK
MsrA activ conf = confirmation of bovine methionine sulfoxide reductase A activators; shares compounds with bovine MsrA act; purified bovine MsrA, absorbance read-out; activation, % at 10.6 µM; 1,000 compounds, 12% hits; AID 602270; in the data active = activation above about 4%;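 also: enzyme coupled to thioredoxin and thioredoxin reductase with NADPH; 0% = vehicle wells and 100% = reference activator wells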
ASAP1 GAP conf = confirmation of human ASAP1 inhibitors. shares compounds with ASAP1 GAP inh. ASAP1-stimulated Arf1 GTPase, GDP fluorescence polarization. inhibition, % at 16.5 µM. 620 compounds, 37% hits;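 active = mean inhibition over triplicates exceeds the hit threshold derived for the earlier primary screening run, cut at about 25% in these data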
MsrA conf = bovine MsrA inhibition, confirmed; 2,300 compounds, 41% hits; shares compounds with MsrA inhibitor; purified bovine MsrA, absorbance read-out; AID 651822; inhibition, % at 15.5 µM;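 also: coupled to thioredoxin reductase with NADPH and selenocystamine and DMSO as substrate; 0% = vehicle only and 100% = full effect of reference inhibitor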
* hit, by the source's call; i = inactive; · = no result given. An excerpt weighted towards active compounds, which were near 1.4% of everything screened. Rule as the data show it, unless noted: active = inhibition above about 4.5%; inactive = the rest.

SMILES	MsrA inhibitor	bovine MsrA act	ARFGAP1 inh	ASAP1 GAP inh	ASAP1 GAP conf	others
Cc1nnc2sc(-c3ccc(NC(=O)c4ccc(-c5ccc(Cl)cc5Cl)o4)cc3)nn12	-0.4	0.0	20.1	111.8*	55.5*
COc1ccc([C@H]2CC(=O)C[C@@H](CCn3cc(CCc4ccccc4)nn3)O2)cc1	-1.1	-1.9	12.4	-2.3	·
N#Cc1cccc(-c2nnc(SCc3ccccc3C#N)o2)c1	-0.2	14.3*	-5.7	8.0	·	MsrA activ conf=2.1
O=C(Nc1ccc2c(c1)OCCO2)c1cncc(Br)c1	0.5	9.2*	-1.3	1.9	·	MsrA activ conf=0.0
O=C(Nc1ccc(Br)cc1)c1ccc(N2C(=O)C3CC=C(Cl)CC3C2=O)cc1 (configuration not stated)	0.1	-4.5	-1.1	1.4	·
CC(=O)Nc1nc2[nH]ccc2c(=O)[nH]1	-1.5	-2.1	1.2	0.7	·
O=C(Nc1ccccc1Br)C1CCCN1S(=O)(=O)c1cccc2nsnc12 (configuration not stated)	1.8	14.5*	-4.2	2.1	·	MsrA activ conf=-0.1
Nc1ccc2c(c1)C(=NO)c1cc([N+](=O)[O-])ccc1-2	1.4	-2.1	-4.9	25.9*	18.2
Cc1ccc(NS(=O)(=O)c2ccc3c(c2)C(=O)c2ccccc2C3=O)c(C)c1	10.1*	12.3*	11.9	0.5	·	MsrA activ conf=5.8*;MsrA conf=32.2*
O=C(NCc1ccncc1)[C@@H]1CCCN1C(=O)[C@@H]1CCCN1C(=O)c1cccc2ccccc12	-0.8	-1.6	5.3	9.5	·
Cc1nn(C)c(C)c1NC(=O)CCSc1nc(-c2ccco2)cc(C(F)(F)F)n1	-0.1	-0.3	4.9	-6.0	·
Cc1ccc(C(=O)Nc2ccc3cn[nH]c3c2)cc1S(=O)(=O)N1CCCCC1	-0.3	-0.6	3.2	-10.8	·
O=C(CCNC(=O)c1ccc(Br)cc1)NC1CCCc2ccccc21 (configuration not stated)	-0.3	-3.5	3.0	-7.8	·
O=[N+]([O-])c1ccc(-[n+]2nc(-c3ccccc3)nn2-c2ccccc2)cc1	25.5*	7.8*	-4.8	-14.5	·	MsrA activ conf=4.8*;MsrA conf=24.6*
CC(CCc1ccccc1)NC(=O)COC(=O)C(CCC(N)=O)NC(=O)c1ccc(F)cc1 (configuration not stated)	0.6	-3.0	3.1	7.1	·
CNC(=O)c1cc2cc(OC)ccc2oc1=O	·	-4.2	·	·	·
NC(=O)c1ccc(NCC2CCCO2)c([N+](=O)[O-])c1 (configuration not stated)	0.3	-8.6	-0.7	-7.8	·
CCOc1ccc(-n2cc(-c3ccc(OC)c(OC)c3)[nH]c2=S)cc1	1.3	-2.4	5.8	12.6	·
S=c1[nH]nc(-c2cccnc2)n1/N=C/c1cccs1	0.3	10.1*	5.5	11.7	·	MsrA activ conf=-1.5
O=C(O)c1ccc(N/N=C/c2cc3ccccc3nc2Cl)cc1	2.0	-7.9	-0.9	-2.1	·
C[n+]1c(-c2ccccc2)cc2c(=Cc3ccc([N+](=O)[O-])cc3)c3ccccc3n21	10.8*	19.6*	9.9	1.7	·	MsrA activ conf=16.7*;MsrA conf=0.2
CCOc1ccc2[nH]c(C(=O)N/N=C/c3cc(OC)c(OC)c(OC)c3)cc2c1	5.4*	-4.5	20.5	27.3*	50.7*	MsrA conf=4.8*
CC(C)n1c(-c2ccc(C(C)(C)C)cc2)n[nH]c1=S	-0.7	1.8	12.6	26.0*	6.5
CC1=[N+](C)c2c(ccc3cccnc23)C1(C)C	-0.4	-3.5	70.5*	50.9*	31.8*
CC1(c2nnnn2C2CCCC2)CCC(=O)N1c1ccc2c(c1)OCCO2 (configuration not stated)	0.6	·	5.6	4.4	·
CN(C)c1ccc2nc3ccc(=[N+](C)C)cc-3sc2c1	8.2*	22.9*	i	-443.7	·	MsrA activ conf=7.9*
COc1ccccc1C(=O)NNC(=O)c1sccc1-n1cccc1	0.7	-0.7	10.6	-4.5	·
